In the array DNA melting data of Ke et al. (doi:10.1101/2024.01.08.574731) one finds folding enthalpy and Tm data, which are given here for 37 sequences.

A short description of data set [1]: folding enthalpy; higher = less favourable; fluorescence melt of hairpins on a sequencing array, two-state fit. To be noted: sodium 0.088 M. An outline of the steps:
(§1)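 Cy3 signals were normalised both to pre-quench Cy3 and to control constructs. They came from library hairpins carrying annealed Cy3 and quencher oligos on a sequenced MiSeq flow cell, imaged in 50 mM Na-HEPES pH 8.0, 25 mM NaCl, in 2.5 °C steps up to 60 °C. Bootstrapped two-state fits gave melting temperature and folding enthalpy, and four replicates were combined by inverse variance. Fitted temperatures were then raised by 9.35 °C to match UV melts.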

Data set [2] can be described thus: melting temperature; fluorescence melt of hairpins on a sequencing array, two-state fit, raised by 9.35 °C to match UV melts. The conditions noted are these: sodium 0.088 M. Summed up: as §1

Regarding GTAGCCCGAAAGGGATAC (((.(((....))).))), in data set [1], the folding enthalpy was -33.7 kcal/mol. In addition, the Tm in data set [2] amounted to 64.3 °C.

For the sequence GGTTCTACGAAAGTAACC (((..(((....)))))), the folding enthalpy in data set [1] was -19.6 kcal/mol. Further, the Tm in data set [2] was 28.2 °C.

GTGGCCGGAAACGACCAC ((((.((....)).)))): in data set [1], the folding enthalpy was -40.3 kcal/mol. Moreover, the Tm in data set [2] came to 56.5 °C.

On to GATCTAAAATTAGATC ((((((....)))))), for which, in data set [1], the folding enthalpy was -29.9 kcal/mol. The Tm in data set [2] amounted to 35.7 °C.

Turning to GCTAGGGGAAACTCTGGC ((.((.(....).)).)), the folding enthalpy in data set [1] was -23.9 kcal/mol. Further, the Tm in data set [2] amounted to 32.9 °C.

For GAGCAGCCGAAAGGCCTC (((..(((....)))))), the folding enthalpy in data set [1] is -10.8 kcal/mol. For the same sequence, the Tm in data set [2] turned out to be 31.7 °C.

In the case of GGTAGGAAACTACC (((((....))))), the folding enthalpy in data set [1] was -26.5 kcal/mol. For the same sequence, the Tm in data set [2] came to 48.2 °C.

On to GATGATGGAAACATCACC (.(((((....))))).), for which, in data set [1], the folding enthalpy is -16.3 kcal/mol. For the same sequence, the Tm in data set [2] came to 37.3 °C.

For GATCGTCCCTACGATC ((((((....)))))), in data set [1], the folding enthalpy was -43.9 kcal/mol. In addition, the Tm in data set [2] worked out at 55 °C.

For GACCCCGGAAACGAGGTC ((((.((....)).)))), in data set [1], the folding enthalpy was -36.9 kcal/mol. The Tm in data set [2] is 48 °C.

With GCCTTTCGAAAGAAGGGC (((.(((....))).))), the folding enthalpy in data set [1] is -47.5 kcal/mol. Besides, the Tm in data set [2] amounted to 53.6 °C.

Consider GTATTTGAAAAAATAC ((((((....)))))), for which, in data set [1], the folding enthalpy was -25.2 kcal/mol. Moreover, the Tm in data set [2] came to 38.1 °C.

Consider GATCCAACATTGGATC ((((((....)))))), for which the folding enthalpy in data set [1] was -43.3 kcal/mol. Further, the Tm in data set [2] worked out at 50 °C.

Take GGGTAGGGAAACCTACTC (.(((((....))))).): in data set [1], the folding enthalpy is -18.7 kcal/mol. Also, in data set [2], the Tm was 44.6 °C.

Regarding GATCTTCACAAGATC ((((((...)))))), the folding enthalpy in data set [1] is -28.7 kcal/mol. The Tm in data set [2] was 45.8 °C.

For the sequence GTCTGCGGAAACGCGGAC (((.(((....))).))), the folding enthalpy in data set [1] is -39.2 kcal/mol. The Tm in data set [2] is 63.7 °C.

Regarding GATCATAGGTATGATC ((((((....)))))), the folding enthalpy in data set [1] was -40.5 kcal/mol. The Tm in data set [2] came to 49.1 °C.

As for CGGGACGGAAACGTTCCG (((.(((....))).))), the folding enthalpy in data set [1] was -37.8 kcal/mol. Moreover, in data set [2], the Tm worked out at 59.4 °C.

As to GCTTTGCGAAAGCAACGC ((.((((....)))).)), in data set [1], the folding enthalpy is -20.8 kcal/mol. Besides, in data set [2], the Tm turned out to be 55.9 °C.

Regarding GATCCATCGGTGGATC ((((((....)))))), the folding enthalpy in data set [1] was -39.5 kcal/mol. Besides, the Tm in data set [2] was determined as 50.6 °C.

In the case of GATCCGCATACGGATC ((((((....)))))), in data set [1], the folding enthalpy was -37.9 kcal/mol. Also, the Tm in data set [2] was 61.5 °C.

Take GATCACAACGGTGATC ((((((....)))))): in data set [1], the folding enthalpy is -38.7 kcal/mol. For the same sequence, the Tm in data set [2] came to 56 °C.

Regarding GACAGCGAAAGCTGGTC ((((((....))).))), the folding enthalpy in data set [1] was -11.8 kcal/mol. Further, the Tm in data set [2] came to 55 °C.

Take GCACGAGAAATCGTGC ((((((....)))))): in data set [1], the folding enthalpy is -32 kcal/mol. In addition, the Tm in data set [2] came out at 68.6 °C.

For GTGTGTGGAAACGTACAC ((((..(....)..)))), the folding enthalpy in data set [1] was -23.5 kcal/mol. Further, the Tm in data set [2] was found to be 42 °C.

GCTCACGGAAACGTAAGC (((.(((....))).))): in data set [1], the folding enthalpy was -27.3 kcal/mol. Also, the Tm in data set [2] was 41.8 °C.

In the case of GCGAGTTGTCGC ((((....)))), the folding enthalpy in data set [1] is -15.5 kcal/mol. For the same sequence, the Tm in data set [2] is 50.9 °C.

Consider GCCTAAGGAAACCTAGGC (((((.(....).))))), for which, in data set [1], the folding enthalpy was -39.3 kcal/mol. In addition, the Tm in data set [2] stood at 44.9 °C.

Regarding GCCAACCCGAAAGGGGGC (((..(((....)))))), the folding enthalpy in data set [1] is -18.8 kcal/mol. In data set [2], the Tm was determined as 51.8 °C.

Regarding GGGTGTGGAAACGCACCC (((((.(....).))))), the folding enthalpy in data set [1] is -45.2 kcal/mol. Also, the Tm in data set [2] is 60 °C.

For GATCGAACTTTCGATC ((((((....)))))), the folding enthalpy in data set [1] is -35.6 kcal/mol. Further, the Tm in data set [2] was 53.4 °C.

GATCGAGGCTTCGATC ((((((....)))))): the folding enthalpy in data set [1] is -41.8 kcal/mol. For the same sequence, in data set [2], the Tm worked out at 57.9 °C.

Take GCATCGCGAAAGCGGAGC ((..(((....)))..)): the folding enthalpy in data set [1] is -16.5 kcal/mol. The Tm in data set [2] amounted to 54.2 °C.

With GTGTCATCGAAAGATCAC (((..(((....)))))), the folding enthalpy in data set [1] was -17.1 kcal/mol. Moreover, the Tm in data set [2] is 32.4 °C.

Take GGTACCGAAAGGTTTACC ((((((....)))..))): in data set [1], the folding enthalpy was -13.8 kcal/mol. Further, the Tm in data set [2] amounted to 37.1 °C.

On to GGCAGCGGAAACGCTACC ((.((((....)))).)), for which the folding enthalpy in data set [1] was -22.8 kcal/mol. Further, the Tm in data set [2] stood at 54 °C.

Consider GCCGGCACGAAAGTGGGC (((..(((....)))))), for which, in data set [1], the folding enthalpy was -19.2 kcal/mol. Further, in data set [2], the Tm was 51.8 °C.
